In ChEMBL document CHEMBL1132479, “Synthesis, physicochemical characterization, and biological evaluation of 2-(1'-hydroxyalkyl)-3-hydroxypyridin-4-ones: novel iron chelators with enhanced pFe(3+) values” (J Med Chem, 1999):

Key:
Rattus norvegicus [1] = assay: (§1) Compound was tested in vivo for Iron mobilization efficacy against hepatocytes in normal fasted rats (loaded with [59Fe]-Ferritin).; format: functional, Hepatocyte; design: concentration or dose not given beside the values
In short: (§2)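 Fasted normal rats (190–230 g) received [59Fe]ferritin by tail vein to label hepatocyte iron. One hour later chelator was given orally at 450 µmol/kg; controls received an equal volume of water. Rats were kept in metabolic cages, with food allowed 1 h after dosing and water unrestricted. At 24 h, liver and GI tract plus feces were gamma-counted. Mean ± SD, n=5.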

Rattus norvegicus [2] = assay: Compound was tested in vivo for Iron mobilization against hepatocytes in normal fasted rats (loaded with [59Fe]-Ferritin).; format: functional, Hepatocyte; in short: as §2
[3] = Partition coefficient (logP); format: physicochemical; conditions: octanol/water
[4] = Partition coefficient (logD7.4); format: physicochemical; conditions: octanol/water, pH 7.4
In short: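 Partitioning between 1-octanol and 50 mM MOPS buffer pH 7.4 (mutually saturated) in an automated continuous-flow filter-probe system. Compound was dissolved in buffer to an absorbance of 0.5–1.5 at ~280 nm. The aqueous phase was separated by a hydrophilic cellulose filter and monitored spectrophotometrically. D7.4 was calculated after each octanol addition.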

[5] = Affinity constant log beta-3 value for Fe(III) complex; format: ADME
In short: (§3)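 Spectrophotometric titration of Fe(III) with ligand at a ligand:iron ratio of about 10:1, with 0.2 M KOH added by programmed autoburette. Full spectra were recorded across pH, e.g. 1.59–10.05 with [Fe(III)] = 1.8×10^-4 M. Cumulative stability constants were optimized by non-linear least-squares regression using the predetermined pKa values, electrode slope and electrode zero.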

[6] = Ligand pka2 value was investigated by potentiometric titration; format: physicochemical; conditions: read-out: pKa2
In short: (§4)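 Simultaneous potentiometric and UV/vis titration in 0.1 M KCl (25 mL), acidified with 0.2 M HCl and titrated with 0.2 M KOH in 0.01-mL increments. Run at 25 ± 0.5 °C under argon. Electrode zero was set by a blank titration using Gran's plot. pKa values came from non-linear least-squares regression, accurate to ±0.02 pH unit.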

[7] = Affinity constant log K3 value for Fe(III) complex; format: ADME; in short: as §3
[8] = Ligand pka1 value was investigated by potentiometric titration; format: physicochemical; conditions: read-out: pKa1; in short: as §4
[9] = pFe3+ (negative logarithm of the concentration of the free Iron(III) in solution) of the compound.; format: ADME
In short: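 pFe3+ is the negative log of free Fe(III), calculated from the ligand pKa values and Fe(III) stability constants at total ligand 10^-5 M, total iron 10^-6 M, pH 7.4.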

[10] = Ligand pka2 value was investigated by spectrophotometric titration; format: physicochemical; conditions: read-out: pKa2; in short: as §4
[11] = Affinity constant log K2 value for Fe(III) complex; format: ADME; in short: as §3
[12] = Affinity constant log K1 value for Fe(III) complex; format: ADME; in short: as §3
Rattus norvegicus [13] = assay: Compound was tested in vivo for Iron mobilization against hepatocytes in normal fasted rats ( loaded with [59Fe]-Ferritin).; format: functional, Hepatocyte; in short: as §2
Rattus norvegicus [14] = assay: as §1; format: functional, Hepatocyte; in short: as §2
[15] = Ligand pka1 value was investigated by spectrophotometric titration; format: physicochemical; conditions: read-out: pKa1; in short: as §4
Rattus norvegicus [16] = assay: Compound was tested in vivo for Iron mobilization efficacy against hepatocytes in normal fasted rats(loaded with [59Fe]-Ferritin).; format: functional, Hepatocyte
In short: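 Normal fasted rats (190–230 g); hepatocyte iron labelled with [59Fe]ferritin given by tail vein. One hour later, chelator 450 µmol/kg was given orally; controls received an equivalent volume of water. Rats were housed in individual metabolic cages with urine and feces collected. Killed 24 h after ferritin; liver and GI tract with contents and feces were gamma counted. Means ± SD, n=5.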

Structure (SMILES)	Efficacy (Rattus norvegicus [1])	Iron mobilization (Rattus norvegicus [2])	logP [3]	logD [4]	Log beta3 [5]	pKa [6]	Log K3 [7]	pKa [8]	pFe3 [9]	pKa [10]	Log K2 [11]	Log K1 [12]	Iron mobilization (Rattus norvegicus [13])	Iron mobilization (Rattus norvegicus [14])	pKa [15]	Efficacy (Rattus norvegicus [16])
O=C(OCCCn1ccc(=O)c(O)c1CO)c1ccccc1	52.1%	56%	0.749	0.749												
Cn1ccc(=O)c(O)c1CO	4.6%	8.44%	-1.32	-1.32	35.3	9.11	9.58	2.92	20.9	9.11	11.27	14.47				
CCn1ccc(=O)c(O)c1CO	29.4%		-0.854	-0.854	35.3	9.27	9.43	2.8	21		11.16	14.66	33.3%			
CCn1ccc(=O)c(O)c1C(C)O (stereo not drawn)	50.6%		-0.575	-0.575	35.1	8.77	8.9	3.03	21.4		10.97	15.21		54.5%		
CC(O)c1c(O)c(=O)ccn1CCCO (stereo not drawn)	10.6%	14.5%	-1.12	-1.12	34.7	8.72	8.87	2.98	21.5		10.87	14.93				
Cc1c(O)c(=O)ccn1CCCOC(=O)c1ccccc1	32.5%		1.25	1.25												
O=c1ccn(CCCO)c(CO)c1O	7.8%	11.7%	-1.25	-1.25	35.3	9.29	9.57	3.02	20.7		10.01	15.67				
Cc1cc(=O)c(O)c(C(C)O)n1C (stereo not drawn)	44.5%	48.4%	-0.606	-0.606	35.5	8.99	9.05	3.54	21.5		11.09	15.38				
CCc1c(O)c(=O)ccn1CCOC(=O)C(C)(C)C	19.1%		1.16	1.16												
CCn1c(C)cc(=O)c(O)c1CO	9%	12.9%	-0.652	-0.652	35.6	9.45	9.64	3.29	20.4		11.6	14.37				
CCc1c(O)c(=O)ccn1CCO	12.9%															
CCC(O)c1c(O)c(=O)cc(C)n1C (stereo not drawn)	56.5%	60.4%	-0.134	-0.134	35	9	9.05	3.76	21		11.48	14.5			3.78	
Cc1cc(=O)c(O)c(CO)n1C	0.6%	4.5%	-1.01	-1.01	35.5	9.44	9.55	3.32	20.4		11.57	14.39				
Cc1c(O)c(=O)ccn1CCCO	26%															
CCc1c(O)c(=O)ccn1CC	55.8%				36.8	9.93	9.84	3.81	19.7		11.76	15.2				
Cc1c(O)c(=O)ccn1C [DEFERIPRONE]					36.4	9.77	9.69		19.4		12.19	14.56				9.5%
